Assay results reported in ChEMBL document CHEMBL1128509, “A novel type of retinoic acid receptor antagonist: synthesis and structure-activity relationships of heterocyclic ring-containing benzoic acid derivatives” (J Med Chem, 1995).
Calls of active or inactive are those of the source. The calls are words filed in the database; no cut-off is given here.

Columns and labels:
[1] = The concentration required to inhibit the binding of [3H]ATRA to retinoic acid receptor in human promyelocytic leukemia cells
[2] = system: HL-60; assay: Concentration inhibiting the differentiation-inducing activity of all-trans-retinoic acid (ATRA)(1*10e-8M) in human promyelocytic leukemia cells; format: functional, cell-based
In short: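 HL-60 cells at 1 × 10^5 cells/mL, 1 mL/well, exposed to ATRA (1.0 × 10^-8 M) plus graded test compound concentrations; 5 days in 5% CO2/air. Cells stained with FITC anti-CD11b, fixed in 0.2% paraformaldehyde, and analysed by flow cytometry for % CD11b-positive cells. IC50 read from activity vs log compound concentration plots; mean of two experiments.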

[3] = organism: Homo sapiens; assay: Differentiation-inducing activity of the compound. ED1/3 value was obtained from the percentage of the differentiated cells (CD11b-positive cells); No activity at concentrations below 3.0e-6M; format: functional
[4] = Differentiation-inducing activity of the compound. ED1/3 value was obtained from the percentage of the differentiated cells (CD11b-positive cells).; format: functional, Homo sapiens
In short: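 Human promyelocytic leukemia HL-60 cells were exposed to compound alone and scored for differentiation toward mature granulocytes. The read-out was the percentage of CD11b-positive (differentiated) cells, and ED1/3 was derived from these percentages. Activity was judged at concentrations below 3.0 × 10^-6 M. Values are the mean of two experiments.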

IC50 [1]	IC50 [2]	Compound	ED1/3 [3]	ED1/3 [4]
19 nM	520 nM	CCCCCn1cc(-c2ccc(C(=O)O)cc2)c2c1-c1cc3c(cc1CC2)C(C)(C)CCC3(C)C	–	–
17 nM	–	CC1(C)CCC(C)(C)c2cc3c(cc21)CCc1c(-c2ccc(C(=O)O)cc2)n[nH]c1-3	inactive	–
5.6 nM	650 nM	COc1ccncc1-n1cc(-c2ccc(C(=O)O)cc2)c2c1-c1cc3c(cc1CC2)C(C)(C)CCC3(C)C	–	–
0.59 nM	33 nM	CC1(C)CCC(C)(C)c2cc3c(cc21)CCc1c(-c2ccc(C(=O)O)cc2)cn(-c2cccnc2)c1-3	–	–
> 50 nM	> 3000 nM	CC1(C)CCC(C)(C)c2cc3c(cc21)CCc1c(-c2ccc(C(=O)O)cc2)cn(CC24CC5CC(CC(C5)C2)C4)c1-3	–	–
0.97 nM	69 nM	CC(C)Oc1cc2c(cc1C(C)C)CCc1c(-c3ccc(C(=O)O)cc3)cn(Cc3cccnc3)c1-2	–	–
3.7 nM	37 nM	Cc1cc2c(cc1OC(C)C)-c1c(c(-c3ccc(C(=O)O)cc3)cn1Cc1cccnc1)CC2	–	–
> 50 nM	300 nM	CC1(C)CCC(C)(C)c2cc3c(cc21)CCc1c(-c2ccc(C(=O)O)cc2)coc1-3	–	–
4.7 nM	78 nM	CC1(C)CCC(C)(C)c2cc3c(cc21)CCCc1c(-c2ccc(C(=O)O)cc2)cn(Cc2cccnc2)c1-3	–	–
22 nM	170 nM	COc1cc2c(cc1C(C)C)CCc1c(-c3ccc(C(=O)O)cc3)cn(Cc3cccnc3)c1-2	–	–
0.91 nM	1.3 nM	CC1(C)CCC(C)(C)c2cc3c(cc21)CCc1c(-c2ccc(C(=O)O)cc2)nn(Cc2cccnc2)c1-3	–	–
19 nM	100 nM	CC1(C)CCC(C)(C)c2cc3c(cc21)OCc1c(-c2ccc(C(=O)O)cc2)cn(Cc2cccnc2)c1-3	–	–
3.2 nM	490 nM	CC1(C)CCC(C)(C)c2cc3c(cc21)CCc1c(-c2ccc(C(=O)O)cc2)cn(-c2cnccc2Cl)c1-3	–	–
> 50 nM	1000 nM	CC1(C)Cc2c(-c3ccc(C(=O)O)cc3)cn(Cc3cccnc3)c2-c2cc3c(cc21)C(C)(C)CCC3(C)C	–	–
4.5 nM	540 nM	CC1(C)CCC(C)(C)c2cc3c(cc21)CCc1c(-c2ccc(C(=O)O)cc2)cn(Cc2cccs2)c1-3	–	–
> 50 nM	> 3000 nM	CC1(C)CCC(C)(C)c2cc3c(cc21)CCc1c(-c2ccc(C(=O)O)cc2)cnnc1-3	–	–
0.34 nM	4.9 nM	CC1(C)CCC(C)(C)c2cc3c(cc21)CCc1c(-c2ccc(C(=O)O)cc2)cn(Cc2cccnc2)c1-3	–	–
32 nM	> 3000 nM	CC1(C)CCC(C)(C)c2cc3c(cc21)CCc1c(-c2ccc(C(=O)O)cc2)c[nH]c1-3	–	–
> 5 nM	2400 nM	CC1(C)CCC(C)(C)c2cc3c(cc21)CCc1c(-c2ccc(C(=O)O)cc2)csc1-3	–	–

IC50 [1]	IC50 [2]	Compound	ED1/3 [3]	ED1/3 [4]
11 nM	77 nM	CC1(C)CCC(C)(C)c2cc3c(ccc4c(-c5ccc(C(=O)O)cc5)cn(Cc5cccnc5)c43)cc21	–	–
1.2 nM	210 nM	CC1(C)CCC(C)(C)c2cc3c(cc21)CCc1c(-c2ccc(C(=O)O)cc2)cn(Cc2ccccc2)c1-3	–	–
14 nM	360 nM	CC1(C)CCC(C)(C)c2cc3c(cc21)CCc1c(-c2ccc(C(=O)O)cc2)cn(C2CC2)c1-3	–	–
16 nM	–	Cn1nc(-c2ccc(C(=O)O)cc2)c2c1-c1cc3c(cc1CC2)C(C)(C)CCC3(C)C	inactive	–
1.5 nM	56 nM	CC1(C)CCC(C)(C)c2cc3c(cc21)CCc1c(-c2ccc(C(=O)O)cc2)nn(Cc2ccccc2)c1-3	–	–
> 50 nM	> 3000 nM	CC1(C)CCC(C)(C)c2cc3c(cc21)CCc1c(-c2ccc(C(=O)O)cc2)ccnc1-3	–	–
30 nM	300 nM	CC(C)Oc1cc2c(cc1-c1ccccc1)CCc1c(-c3ccc(C(=O)O)cc3)cn(Cc3cccnc3)c1-2	–	–
0.16 nM	5.6 nM	CC1(C)CCC(C)(C)c2cc3c(cc21)SCc1c(-c2ccc(C(=O)O)cc2)cn(Cc2cccnc2)c1-3	–	–
2.9 nM	230 nM	CC(C)Oc1cc2c(cc1Cl)CCc1c(-c3ccc(C(=O)O)cc3)cn(Cc3cccnc3)c1-2	–	–
0.14 nM	17 nM	CC1(C)CCC(C)(C)c2cc3c(cc21)CCc1c(-c2ccc(C(=O)O)cc2)cn(Cc2ccccn2)c1-3	–	–
80 nM	–	Cn1nc2c(c1-c1ccc(C(=O)O)cc1)CCc1cc3c(cc1-2)C(C)(C)CCC3(C)C	inactive	–
> 50 nM	1600 nM	CC1(C)CCOc2cc3c(cc21)CCc1c(-c2ccc(C(=O)O)cc2)cn(Cc2cccnc2)c1-3	–	–
13 nM	1100 nM	CC1(C)CCSc2cc3c(cc21)CCc1c(-c2ccc(C(=O)O)cc2)cn(Cc2cccnc2)c1-3	–	–
2.3 nM	84 nM	CC1(C)CCC(C)(C)c2cc3c(cc21)CCc1c(-c2ccc(C(=O)O)cc2)cn(Cc2ccncc2)c1-3	–	–
0.63 nM	–	CC1=C(/C=C/C(C)=C/C=C/C(C)=C/C(=O)O)C(C)(C)CCC1 [TRETINOIN]	–	340 pM
> 50 nM	200 nM	Cn1cc(-c2ccc(C(=O)O)cc2)c2c1-c1cc3c(cc1CC2)C(C)(C)CCC3(C)C	–	–
3.4 nM	51 nM	CC1(C)CCC(C)(C)c2cc3c(cc21)CCc1c(-c2ccc(C(=O)O)cc2)cn(Cc2ccco2)c1-3	–	–
16 nM	1300 nM	CC1(C)CCC(C)(C)c2cc3c(cc21)CCc1c(-c2ccc(C(=O)O)cc2)cn(CCc2ccccn2)c1-3	–	–

Compound	IC50 [1]	IC50 [2]	ED1/3 [3]	ED1/3 [4]
CC1(C)CCC(C)(C)c2cc(-c3cc(-c4ccc(C(=O)O)cc4)[nH]n3)ccc21	19 nM	–	–	900 pM
